Experiment [1] in a line: Increased transcription of human calcitonin luciferase reporter gene at 30 uM. The class given is functional. In outline:
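Luciferase reporter gene under control of the human calcitonin gene/promoter, used to measure transcription activation. Compound tested at 30 µM. Read-out is the transcription activation ratio: luciferase activity with compound divided by luciferase activity in untreated control.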

Experiment [2] in a line: Ability to increase Human calcitonin secretion. Format: functional. In outline: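 Calcitonin secretion assay with radioimmunoassay read-out, measuring the rise in cellular levels and secretion of human CT. Compound tested at 30 µM. Value is the ratio of secretion with compound to secretion in untreated control; average precision error reported as 10-33%.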
The target in experiment [3] is T1, Phosphodiesterase 4 (Homo sapiens, UniProt P27815+Q08499+Q07343+Q08493). Kind of experiment: Percent Rolipram activity of a standard U937 cell phosphodiesterase 4 (PDE4) enzyme assay at 30 uM of compound. Format: cell-based. Particulars: U-937. In outline:
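U937 cell PDE4 enzyme assay with compound at 30 µM. Activity is scaled and reported as percent of rolipram activity.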

In experiment [4] the target is T1, Phosphodiesterase 4. Kind of experiment: Inhibition of phosphodiesterase 4 (PDE4). Format: protein assay.

Regarding `CCCCn1c(=O)c2cn(S(=O)(=O)c3ccc(C(C)(C)C)cc3)nc2n(CCCC)c1=O`, the CT-luci TAR in experiment [1] was 2.6 T/C. For the same molecule, in experiment [2], the CTS increase was found to be 2.9. The Activity on Phosphodiesterase 4 [3] came out at 57%.
For `CCCCn1c(=O)c2cn(S(=O)(=O)Cc3ccccc3)nc2n(CCCC)c1=O`, in that order: 2 T/C, 3.4 and 52%.
`CCCCn1c(=O)c2cn(S(=O)(=O)CCCCl)nc2n(CCCC)c1=O` displayed an IC50 against Phosphodiesterase 4 [4] of 4.9 µM. Further, in experiment [1], the CT-luci TAR was determined as 1.9 T/C. Besides, the CTS increase in experiment [2] was determined as 2.7. Besides, the Activity on Phosphodiesterase 4 [3] was 66%.
With `CCCCn1c(=O)c2nn(S(=O)(=O)c3cccc(C(F)(F)F)c3)cc2n(CCCC)c1=O`, the CT-luci TAR in experiment [1] was 1.8 T/C. In addition, in experiment [2], the CTS increase was 3.8. The molecule also had an Activity on Phosphodiesterase 4 [3] of 32%.
For `CCCCn1c(=O)c2c(ncn2CC(C)=O)n(CCCC)c1=O`, in that order: 2.1 T/C, 3.5 and 100%.
For `CCCCn1c(=O)c2nn(S(=O)(=O)c3ccc4ccccc4c3)cc2n(CCCC)c1=O`, in that order: 1.8 T/C, 4.9 and 66%.
With `CCCCn1c(=O)c2cn(S(=O)(=O)c3cc(Cl)c(Cl)s3)nc2n(CCCC)c1=O`, the CT-luci TAR in experiment [1] was 3.2 T/C. Also, in experiment [2], the CTS increase was 3. The same molecule gave an Activity on Phosphodiesterase 4 [3] of 16%.
For `CCCCn1c(=O)c2nn(S(=O)(=O)c3ccc(C(C)(C)C)cc3)cc2n(CCCC)c1=O` the same measures were 2.3 T/C, 4.5 and 37%.
For `CCCCn1c(=O)c2nn(S(=O)(=O)Cc3ccccc3)cc2n(CCCC)c1=O` the same measures were 1.5 T/C, 2.6 and 65%.
For `CCCCn1c(=O)c2nn(S(=O)(=O)c3cc(Cl)c(Cl)s3)cc2n(CCCC)c1=O`, in that order: 1.7 T/C, 3.4 and 59%.
For the molecule `CCCCn1c(=O)c2cn(S(C)(=O)=O)nc2n(CCCC)c1=O`, in experiment [1], the CT-luci TAR stood at 1.8 T/C. Further, in experiment [2], the CTS increase amounted to 3.9. On Phosphodiesterase 4 [3], this molecule registered an Activity of 93%.
On to `CCCCn1c(=O)c2nn(S(C)(=O)=O)cc2n(CCCC)c1=O`, for which, in experiment [1], the CT-luci TAR worked out at 2.1 T/C. Besides, the CTS increase in experiment [2] was found to be 0.9. For the same molecule, the Activity on Phosphodiesterase 4 [3] was determined as 60%.
As for `CCCCn1c(=O)c2cn(S(=O)(=O)c3ccccc3C#N)nc2n(CCCC)c1=O`, the CT-luci TAR in experiment [1] came to 3.6 T/C. The CTS increase in experiment [2] amounted to 3.4. The molecule also showed an Activity at Phosphodiesterase 4 [3] of 32%.
For `CCCCn1c(=O)c2nn(S(=O)(=O)c3cccc4cccnc34)cc2n(CCCC)c1=O`, in that order: 2.2 T/C, 3.8 and 59%.
On to `CCCCn1c(=O)c2nn(S(=O)(=O)CCCCl)cc2n(CCCC)c1=O`, for which the IC50 against Phosphodiesterase 4 [4] stood at 4.9 µM. Further, the CT-luci TAR in experiment [1] was determined as 1.3 T/C. Further, the CTS increase in experiment [2] stood at 4.4. This molecule had an Activity on Phosphodiesterase 4 [3] of 69%.
For the molecule `CCCCn1c(=O)c2cn(S(=O)(=O)c3cccc4cccnc34)nc2n(CCCC)c1=O`, the CT-luci TAR in experiment [1] amounted to 2.9 T/C. The CTS increase in experiment [2] was 4.8. Besides, the Activity on Phosphodiesterase 4 [3] amounted to 96%.

(Values after ChEMBL document CHEMBL1135752, “Pyrazolopyrimidine-2,4-dione sulfonamides: novel and selective calcitonin inducers” (J Med Chem, 2002).)
